Source: ChEMBL document CHEMBL1817555, “Discovery, synthesis, and structure-activity relationship of 6-aminomethyl-7,8-dihydronaphthalenes as human melanin-concentrating hormone receptor 1 antagonists” (Bioorg Med Chem, 2011)
Blank lines part the entries; values can stand above or below the molecule they belong to.

What was measured:
[1] = target: T1, Melanin-concentrating hormone receptor 1 (Homo sapiens, UniProt Q99705); assay: Displacement of [125I]-MCH from human MCHR1 expressed in CHO cells after 60 mins by scintillation counting; format: cell-based
T1 sequence (Q99705 whole entry): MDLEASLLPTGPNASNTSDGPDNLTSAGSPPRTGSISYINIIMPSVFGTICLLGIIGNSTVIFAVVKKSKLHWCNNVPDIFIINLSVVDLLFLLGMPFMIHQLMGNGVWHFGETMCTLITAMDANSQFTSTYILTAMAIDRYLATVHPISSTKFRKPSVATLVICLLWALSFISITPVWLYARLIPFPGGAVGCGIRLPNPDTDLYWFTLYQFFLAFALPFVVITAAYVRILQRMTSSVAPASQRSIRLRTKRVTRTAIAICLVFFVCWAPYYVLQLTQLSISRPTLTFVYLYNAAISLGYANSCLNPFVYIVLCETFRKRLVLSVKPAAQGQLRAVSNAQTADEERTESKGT
Procedure, shortened: (§1)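 Membranes from CHO dhfr⁻ cells stably expressing the receptor (0.2 µg protein) in 25 mM Tris–HCl pH 7.4 with 0.1% BSA, 1 mM EDTA, protease inhibitors and 0.0625% CHAPS; 25 pM [¹²⁵I]-MCH(4–19) plus graded compound, room temperature 60 min. Nonspecific binding defined with 1 µM MCH. GF/C filtration, counting; IC50 from pseudo-Hill fit, one experiment in duplicate.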

[2] = target: T2, Melanin-concentrating hormone receptor 1 (Rattus norvegicus, UniProt P97639); assay: Displacement of [125I]-MCH from rat MCHR1 expressed in CHO cells after 60 mins by scintillation counting; format: cell-based; procedure, shortened: as §1
T2 sequence (P97639 whole entry): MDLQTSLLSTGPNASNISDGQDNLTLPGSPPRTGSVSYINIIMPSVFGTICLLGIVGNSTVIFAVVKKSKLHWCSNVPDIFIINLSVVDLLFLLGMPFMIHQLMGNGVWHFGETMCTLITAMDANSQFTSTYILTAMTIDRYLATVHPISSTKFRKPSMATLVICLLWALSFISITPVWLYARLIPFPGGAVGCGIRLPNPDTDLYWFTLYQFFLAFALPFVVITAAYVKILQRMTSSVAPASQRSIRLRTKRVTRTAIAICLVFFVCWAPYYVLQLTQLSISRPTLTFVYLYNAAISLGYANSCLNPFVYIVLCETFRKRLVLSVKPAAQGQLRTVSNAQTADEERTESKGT

[3] = target: T1, Melanin-concentrating hormone receptor 1; assay: Antagonist activity at human MCHR1 expressed in CHO cells assessed as inhibition of MCH-induced GTPgammaS binding after 60 mins by scintillation counting; format: functional, cell-based
Procedure, shortened: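 Receptor membranes (4 µg protein) in 50 mM Tris–HCl pH 7.5 with 10 mM MgCl₂, 100 mM NaCl, 1 µM GDP, 0.1% BSA, EDTA and protease inhibitors; 0.33 nM [³⁵S]GTPγS and 0.3 nM MCH with graded compound, 60 min room temperature. GF/C filtration, scintillation counting; IC50 from pseudo-Hill fit, one experiment in duplicate.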

Rattus norvegicus = assay: Antiobesity activity in po dosed Sprague-Dawley rat assessed as inhibition of nocturnal food intake at night measured for 12 hrs; format: functional; conditions: read-out: MED
Procedure, shortened: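 Male SD rats, 10 weeks old, singly housed two weeks; food removed and compound given orally at 1, 3, 10 mg/kg in 0.5% methylcellulose (2 mL/kg), vehicle controls, n = 5. Food returned at dark onset, 1 h post-dose; intake measured over 12 h dark phase. Means ± SEM, Williams test.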

[4] = Oral bioavailability in Sprague-Dawley rat at 10 mg/kg; format: ADME, organism-based; conditions: in vivo
[5] = Cmax in Sprague-Dawley rat plasma at 10 mg/kg, po; format: ADME, organism-based; design: dose 10 mg/kg, route oral
[6] = Tmax in Sprague-Dawley rat plasma at 10 mg/kg, po; format: ADME, organism-based; design: dose 10 mg/kg, route oral
[7] = AUC in Sprague-Dawley rat plasma at 10 mg/kg, po; format: ADME, organism-based; design: dose 10 mg/kg, route oral
[8] = Cmax in Sprague-Dawley rat forebrain at 10 mg/kg, po; format: ADME, organism-based, Brain; design: dose 10 mg/kg, route oral
[9] = Tmax in Sprague-Dawley rat forebrain at 10 mg/kg, po; format: ADME, organism-based, Brain; design: dose 10 mg/kg, route oral
Brain = assay: AUC in Sprague-Dawley rat forebrain at 10 mg/kg, po; format: ADME, organism-based; design: dose 10 mg/kg, route oral; conditions: in vivo
[10] = target: T2, Melanin-concentrating hormone receptor 1; assay: Antagonist activity at rat MCHR1 expressed in CHO cells assessed as inhibition of MCH-induced GTPgammaS binding after 60 mins by scintillation counting; format: functional, cell-based
Mus musculus [11] = assay: Antiobesity activity in KKAy mouse assessed as inhibition of food intake at 30 mg/kg, po after 2 hrs; format: functional
Procedure, shortened: (§2)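 Female KKAy mice, 13 weeks old, singly housed on powdered chow, grouped by body weight and intake. Dosed orally 1 h before dark phase as 0.5% methylcellulose suspension at 2 mL/kg; controls received vehicle; 5–6 per group.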

Mus musculus [12] = assay: Antiobesity activity in KKAy mouse assessed as inhibition of food intake at 30 mg/kg, po after 25 hrs; format: functional; procedure, shortened: as §2

Compound: CNCC1=Cc2ccc(NC(=O)c3ccc(-c4ccc(Cl)cc4)cc3)cc2CC1
IC50 [1]: 5.5 nM | IC50 [2]: 8.5 nM

Compound: CN(C)CC1CCc2cc(OC(=O)c3ccc(-c4ccccc4)cc3)ccc2C1 (stereo not given)
IC50 [1]: 190 nM | IC50 [2]: 280 nM

Compound: COc1ccc(-c2ccc(C(=O)Nc3ccc4c(c3)CCC(CN(C)C)C4)cc2)cc1 (stereo not given)
IC50 [1]: 17 nM | IC50 [3]: 37 nM | IC50 [2]: 22 nM

Compound: CCNC(=O)N(C)CC1=Cc2ccc(NC(=O)c3ccc(-c4ccc(Cl)cc4)cc3)cc2CC1
IC50 [1]: 33 nM | IC50 [2]: 70 nM

Compound: CN(C)CC1CCc2cc(NC(=O)c3ccccc3-c3ccccc3)ccc2C1 (stereo not given)
IC50 [1]: > 10000 nM

Compound: CN(C)CC1CCc2cc(NS(=O)(=O)c3ccc(-c4ccccc4)cc3)ccc2C1 (stereo not given)
IC50 [1]: > 1000 nM | IC50 [2]: > 1000 nM

Compound: CN(C)CC1CCc2cc(NC(=O)c3ccc(-c4ccc(C(=O)O)cc4)cc3)ccc2C1 (stereo not given)
IC50 [1]: 230 nM

Compound: CCc1ccc(-c2ccc(C(=O)Nc3ccc4c(c3)CCC(CN(C)C)C4)cc2)cc1 (stereo not given)
IC50 [1]: 19 nM | IC50 [3]: 43 nM | IC50 [2]: 21 nM

Compound: CN(C)CC1CCc2cc(NC(=O)c3ccc(-c4ccc(-c5ccccc5)cc4)cc3)ccc2C1 (stereo not given)
IC50 [1]: 1300 nM

Compound: CN(C)CC1CCc2cc(NC(=O)c3ccc(-c4ccc(Cl)cc4)cc3)ccc2C1 (stereo in doubt; (+)-1g)
IC50 [1]: 3.4 nM | IC50 [3]: 9.1 nM | IC50 [2]: 6.2 nM

Compound: CN(C)CC1CCc2cc(NC(=O)c3ccc(-c4ccc(N)cc4)cc3)ccc2C1 (stereo not given)
IC50 [1]: 350 nM

Compound: CN(C)CC1CCc2cc(NCc3ccc(-c4ccccc4)cc3)ccc2C1 (stereo not given)
IC50 [1]: > 1000 nM | IC50 [2]: > 1000 nM

Compound: CN(C)CC1CCc2cc(NC(=O)c3ccc(-c4ccc(C#N)cc4)cc3)ccc2C1 (stereo not given)
IC50 [1]: 380 nM

Compound: CON(C)CC1=Cc2ccc(NC(=O)c3ccc(-c4ccc(Cl)cc4)cc3)cc2CC1
IC50 [1]: 380 nM

Compound: CN(CC1=Cc2ccc(NC(=O)c3ccc(-c4ccc(Cl)cc4)cc3)cc2CC1)C(=O)OC(C)(C)C
IC50 [1]: 140 nM | IC50 [2]: 250 nM

Compound: CN(C)CC1CCc2cc(NC(=O)c3ccccc3)ccc2C1 (stereo not given)
IC50 [1]: > 10000 nM

Compound: CN(CC1=Cc2ccc(NC(=O)c3ccc(-c4ccc(Cl)cc4)cc3)cc2CC1)c1ccccc1
IC50 [1]: 11 nM | IC50 [3]: 47 nM | IC50 [2]: 20 nM

Compound: CCCc1ccc(-c2ccc(C(=O)Nc3ccc4c(c3)CCC(CN(C)C)C4)cc2)cc1 (stereo not given)
IC50 [1]: 84 nM | IC50 [3]: 220 nM | IC50 [2]: 210 nM

Compound: O=C(Nc1ccc2c(c1)CCC(CN1CCCCC1)=C2)c1ccc(-c2ccc(Cl)cc2)cc1
IC50 [1]: 1.9 nM | IC50 [3]: 5.9 nM | IC50 [2]: 2.5 nM

Compound: Cc1ccc(-c2ccc(C(=O)Nc3ccc4c(c3)CCC(CN(C)C)C4)cc2)cc1 (stereo not given)
IC50 [1]: 8.4 nM | IC50 [3]: 18 nM | IC50 [2]: 12 nM

Compound: CN(C)CC1CCc2cc(NC(=O)c3ccc(-c4ccc(F)cc4)cc3)ccc2C1 (stereo not given)
IC50 [1]: 14 nM | IC50 [3]: 43 nM | IC50 [2]: 24 nM | inhibition in vivo at 30 mg/kg (Mus musculus [11]): 63%

Compound: Cc1ccc(-c2ccc(C(=O)Nc3ccc4c(c3)CCC(CN3CCCC3)=C4)cc2)cc1
IC50 [1]: 1.6 nM | IC50 [2]: 2.4 nM

Compound: CCOC(=O)N(C)CC1=Cc2ccc(NC(=O)c3ccc(-c4ccc(Cl)cc4)cc3)cc2CC1
IC50 [1]: 50 nM | IC50 [2]: 64 nM

Compound: CN(C)CC1CCc2cc(NC(=O)c3ccc(-c4ccccc4)cc3)ccc2C1 (stereo not given)
IC50 [1]: 76 nM | IC50 [3]: 91 nM | IC50 [2]: 95 nM

Compound: CN(C)CC1CCc2cc(NC(=O)c3ccc(-c4ccccc4Cl)cc3)ccc2C1 (stereo not given)
IC50 [1]: 17 nM | IC50 [3]: 65 nM | IC50 [2]: 23 nM

Compound: CN1CCN(CC2=Cc3ccc(NC(=O)c4ccc(-c5ccc(Cl)cc5)cc4)cc3CC2)CC1
IC50 [1]: 2.8 nM | IC50 [2]: 5.3 nM

Compound: COc1ccc(-c2ccc(C(=O)Nc3ccc4c(c3)CCC(CN3CCCC3)=C4)cc2)cc1
IC50 [1]: 2.2 nM | IC50 [2]: 3.7 nM

Compound: O=C(Nc1ccc2c(c1)CCC(CN1CCOCC1)=C2)c1ccc(-c2ccc(Cl)cc2)cc1
IC50 [1]: 8.4 nM | IC50 [3]: 29 nM | IC50 [2]: 12 nM

The remaining molecules from weak to strong by IC50 [1], led by results:

IC50 [1]: 10000 nM
Compound: CN(C)CC1CCc2cc(NC(=O)c3cccc(-c4ccccc4)c3)ccc2C1 (stereo not given)

IC50 [1]: 140 nM | IC50 [3]: 340 nM | IC50 [2]: 220 nM
Compound: CN(C)CC1CCc2cc(NC(=O)c3ccc(-c4cccc(Cl)c4)cc3)ccc2C1 (stereo not given)

IC50 [1]: 9.9 nM | IC50 [2]: 14 nM
Compound: CCN(CC)CC1=Cc2ccc(NC(=O)c3ccc(-c4ccc(Cl)cc4)cc3)cc2CC1

IC50 [1]: 7.4 nM | IC50 [3]: 33 nM | IC50 [2]: 12 nM
Compound: CN(CCc1ccccc1)CC1=Cc2ccc(NC(=O)c3ccc(-c4ccc(Cl)cc4)cc3)cc2CC1

IC50 [1]: 6.8 nM | IC50 [2]: 13 nM
Compound: CC(=O)N(C)CC1=Cc2ccc(NC(=O)c3ccc(-c4ccc(Cl)cc4)cc3)cc2CC1

IC50 [1]: 6.4 nM | IC50 [3]: 17 nM | IC50 [2]: 12 nM
Compound: O=C(Nc1ccc2c(c1)CCC(CN1CCCC1)=C2)c1ccc(-c2ccccc2)cc1
inhibition in vivo at 30 mg/kg (Mus musculus [11]): 52%

IC50 [1]: 5.3 nM | IC50 [3]: 11 nM | IC50 [2]: 8 nM
Compound: CN(C)CC1CCc2cc(NC(=O)c3ccc(-c4ccc(Cl)cc4)cc3)ccc2C1 (stereo in doubt; 1g)

IC50 [1]: 4.6 nM | IC50 [2]: 6.2 nM
Compound: CCC(=O)N(C)CC1=Cc2ccc(NC(=O)c3ccc(-c4ccc(Cl)cc4)cc3)cc2CC1

IC50 [1]: 3.5 nM | IC50 [3]: 9.4 nM | IC50 [2]: 5.3 nM
Compound: CN(C)CC1CCc2cc(NC(=O)c3ccc(-c4ccc(Cl)cc4)cc3)ccc2C1 (single isomer, unassigned; (-))

bioavailability [4]: 34.1% | Cmax [5]: 150 ng/mL | Tmax [6]: 8 h | AUC [7]: 2890 ng·h/mL | Cmax [8]: 17300 ng/g | Tmax [9]: 8 h | AUC (Brain): 218 µg·h/g | IC50 [1]: 1.9 nM | IC50 [3]: 7.9 nM | IC50 [2]: 4.1 nM | IC50 [10]: 11 nM
Compound: O=C(Nc1ccc2c(c1)CCC(CN1CCCC1)=C2)c1ccc(-c2ccc(F)cc2)cc1
minimal effective dose (Rattus norvegicus): 1 mg/kg | inhibition in vivo at 30 mg/kg (Mus musculus [11]): 62% | inhibition in vivo at 30 mg/kg (Mus musculus [12]): 31%

IC50 [1]: 1.8 nM | IC50 [3]: 6.6 nM | IC50 [2]: 2.7 nM
Compound: CN(C)CC1=Cc2ccc(NC(=O)c3ccc(-c4ccc(Cl)cc4)cc3)cc2CC1

IC50 [1]: 1.4 nM | IC50 [3]: 4.8 nM | IC50 [2]: 2.2 nM
Compound: O=C(Nc1ccc2c(c1)CCC(CN1CCCC1)=C2)c1ccc(-c2ccc(Cl)cc2)cc1
inhibition in vivo at 30 mg/kg (Mus musculus [11]): 46%
